Results from ChEMBL document CHEMBL5715951, “Synergistic Reactivation of Latent HIV Expression by Ingenol-3-Angelate, PEP005, Targeted NF-kB Signaling in Combination with JQ1 Induced p-TEFb Activation” (PLoS Pathog, 2015).
The source made the active and inactive calls. No cut-off for these calls is given here.

Tests used:
[1] = Inhibition of PKCtheta/PKCdelta in HIV infected human J-Lat A cells assessed as reduction of PEP005 induced disruption of HIV latency treated at 2.5 nM relative to control; design: species or system J-Lat A1; scale not given: the % may be the effect or the level left; conditions: condition hiv infection
J-Lat A1 [2] = assay: Cytotoxicity against human J-Lat A1 cells harboring a single copy of latent HIV LTR assessed as cell viability at 2 to 40 nM by Live/Dead dye staining assay; type: functional, cell-based; conditions: dose 2-40 nM
Method in brief: (§1)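 J-Lat A1 cells exposed to PEP005 over 2–40 nM for 24 h; HIV reactivation as GFP expression by flow cytometry, fold versus untreated; viability by Live/Dead dye staining, flow cytometry.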

[3] = Anti retroviral activity against human J-Lat A1 cells harboring a single copy of latent HIV LTR assessed as fold increase in HIV reactivation at 20 nM by flow cytometry analysis; type: functional; method in brief: as §1
J-Lat A1 [4] = assay: Anti retroviral activity against human J-Lat A1 cells harboring a single copy of latent HIV LTR assessed as HIV reactivation by flow cytometry analysis; type: functional, cell-based; conditions: dose 2-40 nM; method in brief: as §1
J-Lat A1 [5] = assay: Anti retroviral activity against human J-Lat A1 cells harboring a single copy of latent HIV LTR assessed as HIV reactivation at 10 nM incubated for 24 hrs by flow cytometry analysis; type: functional, cell-based
Method in brief: (§2)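 J-Lat A1 cells (single latent LTR-GFP copy) treated 24 h at fixed levels (10 nM PEP005, 500 nM SAHA, 2 μM JQ1/GSK343/Prostratin, 10 ng/ml TNF, 5 ng/ml PMA); percentage GFP-positive cells by flow cytometry.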

U1 [6] = assay: Anti retroviral activity against human U1 cells harbouring HIV genomes with Tat gene mutation assessed as fold increase in HIV reactivation at 6 nM by flow cytometry analysis; type: functional
J-Lat A1 [7] = assay: Induction of PKC/NF-Kappa B pathway in human J-Lat A1 cells assessed as upregulation of PKC mu/D at 12 nM upto 6 hrs by Western blotting analysis; type: cell-based
Method in brief: (§3)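 One million J-Lat A1 cells incubated with 12 nM PEP005 up to 6 h; RIPA extracts with protease/phosphatase inhibitors; immunoblots for PKC isoforms, phospho-PKCδ/θ, NF-κB/p65 and phospho-IκBα (Ser32), β (Thr19/Ser23), ε (Ser18/22); band intensities by densitometry, three independent experiments.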

J-Lat A1 [8] = assay: Induction of PKC/NF-Kappa B pathway in human J-Lat A1 cells assessed as upregulation of PKC alpha at 12 nM upto 6 hrs by Western blotting analysis; type: cell-based; method in brief: as §3
J-Lat A1 [9] = assay: Induction of PKC/NF-Kappa B pathway in human J-Lat A1 cells assessed as upregulation of PKC theta at 12 nM upto 6 hrs by Western blotting analysis; type: cell-based; method in brief: as §3
J-Lat A1 [10] = assay: Induction of PKC/NF-Kappa B pathway in human J-Lat A1 cells assessed as upregulation of PKC delta at 12 nM at 1 hr by Western blotting analysis; type: cell-based; method in brief: as §3
[11] = Induction of PKCtheta/PKCdelta phosphorylation at Ser676/Ser643 in human J-Lat A1 cells assessed as fold change measured after 30 mins; conditions: condition hiv infection, 0.5 h
[12] = molecular target: T1, Inhibitor of nuclear factor kappa-B kinase subunit beta (Homo sapiens) (UniProt O14920); assay: Induction of IkappaB beta phosphorylation in human […] at 12 nM upto 6 hrs by Western blotting analysis; type: cell-based; conditions: J-Lat A1; method in brief: as §3
T1 sequence (whole entry): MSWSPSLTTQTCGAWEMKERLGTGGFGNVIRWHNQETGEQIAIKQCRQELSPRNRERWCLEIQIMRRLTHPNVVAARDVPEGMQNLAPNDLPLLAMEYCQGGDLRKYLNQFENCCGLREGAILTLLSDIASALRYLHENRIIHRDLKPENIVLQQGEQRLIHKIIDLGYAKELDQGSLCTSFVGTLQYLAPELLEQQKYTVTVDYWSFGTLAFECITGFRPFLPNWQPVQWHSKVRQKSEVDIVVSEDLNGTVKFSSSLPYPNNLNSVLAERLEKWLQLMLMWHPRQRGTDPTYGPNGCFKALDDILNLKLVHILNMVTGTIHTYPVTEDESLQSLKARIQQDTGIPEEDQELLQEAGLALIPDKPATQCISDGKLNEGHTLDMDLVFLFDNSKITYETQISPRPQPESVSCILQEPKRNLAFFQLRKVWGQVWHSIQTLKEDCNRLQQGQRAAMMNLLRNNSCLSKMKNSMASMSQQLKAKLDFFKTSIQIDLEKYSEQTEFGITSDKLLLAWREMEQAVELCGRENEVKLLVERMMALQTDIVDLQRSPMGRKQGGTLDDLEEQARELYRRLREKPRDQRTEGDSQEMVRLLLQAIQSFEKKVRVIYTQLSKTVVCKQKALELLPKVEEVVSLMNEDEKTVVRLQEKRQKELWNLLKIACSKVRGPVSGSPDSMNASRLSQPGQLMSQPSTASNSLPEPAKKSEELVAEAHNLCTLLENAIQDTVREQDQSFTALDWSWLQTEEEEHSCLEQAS

J-Lat A1 [13] = assay: Effect on NF kappaB/p65 expression in human […] at 12 nM upto 6 hrs by Western blotting analysis; type: functional, cell-based; method in brief: as §3
[14] = Inhibition of PKCtheta/PKCdelta in HIV infected human J-Lat A cells assessed as reduction of HIV latent reactivation treated at 6 nM in presence of PKC inhibitor relative to control; design: species or system J-Lat A1; scale not given: the % may be the effect or the level left; conditions: condition hiv infection
Method in brief: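 J-Lat A1 cells got 6 nM PEP005 together with 1, 2 or 5 μM PKCθ/δ inhibitor. HIV reactivation was read as GFP expression by RT-qPCR against PEP005-only cells. Data from at least 3 independent experiments in triplicate.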

[15] = Binding affinity of NFkappa B to HIV LTR in human J-Lat A1 cells assessed as fold increase at 12 nM by ChIP-qPCR analysis; conditions: condition hiv infection
Method in brief: (§4)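 ChIP-qPCR on J-Lat A1 cells, 1x10^6 per sample, given 12 nM PEP005 with or without a PKCδ/θ inhibitor. Cells fixed in 1% formaldehyde and lysed in SDS/EDTA/Tris pH 8.1 buffer with protease inhibitors. Chromatin sonicated to 200–1500 bp. Immune complexes taken on protein A/G-agarose for 45 min, then reverse cross-linked overnight. NF-κB/p65 binding at HIV LTR read by SYBR qPCR. Data from at least 3 independent experiments in triplicate.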

[16] = Binding affinity of NFkappa B to HIV LTR in human J-Lat A1 cells assessed as reduction in compound induced fold increase at 12 nM in presence of PKC inhibitor by ChIP-qPCR analysis relative to control; design: scale not given: the % may be the effect or the level left; conditions: condition hiv infection; method in brief: as §4
[17] = Cytotoxicity against human CD4+ T cells assessed as change in CD38 expression at 12 nM for 24 hrs by RT-qPCR analysis; type: toxicity, cell-based; conditions: cd4+ t cell, 0.012 µM
Method in brief: (§5)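 CD4+ T cells purified from uninfected donors, treated 24 h with 12 nM; total RNA extracted and CD38, CD69, CD25 and HLA-DR transcripts measured by RT-qPCR.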

[18] = Cytotoxicity against human CD4+ T cells assessed as change in CD25 expression at 12 nM for 24 hrs by RT-qPCR analysis; type: toxicity, cell-based; conditions: cd4+ t cell, 0.012 µM; method in brief: as §5
[19] = Cytotoxicity against human CD4+ T cells assessed as change in CD69 expression at 12 nM for 24 hrs by RT-qPCR analysis; type: toxicity, cell-based; conditions: cd4+ t cell, 0.012 µM; method in brief: as §5
CD4+ T cell [20] = assay: Induction of pro-inflammatory cytokine TNF-alpha expression in human CD4+ T cells at 6 to 12 nM for 24 to 72 hrs by RT-qPCR analysis; type: functional, cell-based; conditions: dose 6-12 nM, time 24-72 hrs
Method in brief: (§6)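 CD4+ T cells from healthy HIV-negative donors treated with 6 or 12 nM PEP005 for 24 or 72 h; TNF-α, IFN-γ, IL-2 and IL-6 mRNA quantified by RT-qPCR normalized to GAPDH.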

CD4+ T cell [21] = assay: Induction of pro-inflammatory cytokine IFN-gamma expression in human CD4+ T cells at 6 to 12 nM for 24 to 72 hrs by RT-qPCR analysis; type: functional, cell-based; conditions: dose 6-12 nM, time 24-72 hrs; method in brief: as §6
CD4+ T cell [22] = assay: Induction of pro-inflammatory cytokine IL-2 expression in human CD4+ T cells at 6 to 12 nM for 24 to 72 hrs by RT-qPCR analysis; type: functional, cell-based; conditions: dose 6-12 nM, time 24-72 hrs; method in brief: as §6
CD4+ T cell [23] = assay: Induction of pro-inflammatory cytokine IL-6 expression in human CD4+ T cells at 6 to 12 nM for 24 to 72 hrs by RT-qPCR analysis; type: functional, cell-based; conditions: dose 6-12 nM, time 24-72 hrs; method in brief: as §6
J-Lat A1 [24] = assay: Induction of cell cycle arrest in human J-Lat A1 cells assessed as accumulation of cells at S phase at 12 nM for 24 hrs BrdU ELISA analysis; type: functional, cell-based
Method in brief: (§7)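 U1, J-Lat A1 or healthy-donor CD4+ T cells treated 24 h with 12 nM PEP005; S-phase progression by BrdU incorporation ELISA; doxorubicin […] positive control.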

U1 [25] = assay: Induction of cell cycle arrest in human U1 cells assessed as accumulation of cells at S phase at 12 nM for 24 hrs BrdU ELISA analysis; type: functional, cell-based; method in brief: as §7
CD4+ T cell [26] = assay: Induction of cell cycle arrest in human CD4+ T cells assessed as accumulation of cells at S phase at 12 nM for 24 hrs BrdU ELISA analysis; type: functional, cell-based; method in brief: as §7
J-Lat A1 [27] = assay: Anti retroviral activity against human J-Lat A1 cells harboring a single copy of latent HIV LTR assessed as HIV reactivation at 2 uM incubated for 24 hrs by flow cytometry analysis; type: functional, cell-based; method in brief: as §2
J-Lat A1 [28] = assay: Anti retroviral activity against PEP005 treated human J-Lat A1 cells harboring a single copy of latent HIV LTR assessed as HIV reactivation at 2 uM incubated for 24 hrs by flow cytometry analysis; type: functional, cell-based
Method in brief: (§8)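 J-Lat A1 cells (RPMI1640, 10% FBS, 37°C, 5% CO2) exposed to 2 μM agent alone or combined with 6 nM PEP005 for 24 h; percentage of GFP-expressing cells by flow cytometry; Bliss independence model for synergy; ≥3 independent experiments in triplicate.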

J-Lat A1 [29] = assay: Anti retroviral activity against PEP005 treated human J-Lat A1 cells harboring a single copy of latent HIV LTR assessed as HIV reactivation at 2 uM followed by 6 nM of PEP005 incubated for 24 hrs by flow cytometry analysis; type: functional, cell-based; method in brief: as §8
U1 [30] = assay: Anti retroviral activity against PEP005 treated human U1 cells harbouring complete HIV genomes with Tat gene mutation assessed as fold increase in HIV reactivation at 2 uM followed by 6 nM of PEP005 incubated for 24 hrs by flow cytometry analysis; type: functional
J-Lat A1 [31] = assay: Anti retroviral activity against human J-Lat A1 cells harboring a single copy of latent HIV LTR assessed as HIV reactivation at 500 nM incubated for 24 hrs by flow cytometry analysis; type: functional, cell-based; method in brief: as §2
J-Lat A1 [32] = assay: Anti retroviral activity against human J-Lat A1 cells harboring a single copy of latent HIV LTR assessed as HIV reactivation at 5 ng/ml incubated for 24 hrs by flow cytometry analysis; type: functional, cell-based; method in brief: as §2

Cc1ccc(S(=O)(=O)/C=C/C#N)cc1
Activity [1]: 50%

C/C=C(/C)C(=O)O[C@H]1C(C)=C[C@]23C(=O)[C@@H](C=C(CO)[C@@H](O)[C@]12O)[C@H]1[C@@H](C[C@H]3C)C1(C)C [INGENOL MEBUTATE]
Activity (J-Lat A1 [2]): inactive | fold change (FC) [3]: 7 | Activity (J-Lat A1 [4]): Dose-Dependent Effect | Activity (J-Lat A1 [5]): Active | fold change (FC) (U1 [6]): 25 | Activity (J-Lat A1 [7]): inactive | Activity (J-Lat A1 [8]): inactive | Activity (J-Lat A1 [9]): inactive | Activity (J-Lat A1 [10]): Active | fold change (FC) [11]: 2 | Activity [12]: inactive | Activity (J-Lat A1 [13]): inactive | Activity [14]: >65% | fold change (FC) [15]: 6 | Activity [16]: >70% | Activity [17]: Non-Toxic | Activity [18]: Non-Toxic | Activity [19]: Non-Toxic | Activity (CD4+ T cell [20]): inactive | Activity (CD4+ T cell [21]): inactive | Activity (CD4+ T cell [22]): inactive | Activity (CD4+ T cell [23]): inactive | Activity (J-Lat A1 [24]): inactive | Activity (U1 [25]): inactive | Activity (CD4+ T cell [26]): inactive

Cc1sc2c(c1C)C(c1ccc(Cl)cc1)=N[C@@H](CC(=O)OC(C)(C)C)c1nnc(C)n1-2
Activity (J-Lat A1 [27]): Active | Activity (J-Lat A1 [28]): Active | Activity (J-Lat A1 [29]): Active | fold change (FC) (U1 [30]): 250

O=C(CCCCCCC(=O)Nc1ccccc1)NO
Activity (J-Lat A1 [31]): Active

CC(=O)O[C@@]12C[C@@H](C)[C@@]3(O)[C@@H](C=C(CO)C[C@]4(O)C(=O)C(C)=C[C@@H]34)[C@@H]1C2(C)C
Activity (J-Lat A1 [27]): Active

CCCCCCCCCCCCCC(=O)O[C@@H]1[C@@H](C)[C@@]2(O)[C@@H](C=C(CO)C[C@]3(O)C(=O)C(C)=C[C@@H]23)[C@@H]2C(C)(C)[C@]12OC(C)=O
Activity (J-Lat A1 [32]): Active

CCCc1cc(C)[nH]c(=O)c1CNC(=O)c1cc(-c2ccnc(N3CCN(C)CC3)c2)cc2c1cnn2C(C)C
Activity (J-Lat A1 [27]): inactive | Activity (J-Lat A1 [29]): Active
